Lung fibro prol: blocks proliferation of human lung fibroblasts; LL 47 human lung fibroblast viability, ATP luminescence; hits give low values; viability, % at 10 µM; 1.1% of 85,000 active;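 active = viability at or below 50% in the single dose screen; inactive = viability above 50%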;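 also: compound exposure lasted 72 h before the ATP readout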
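Signal: luminescent ATP detection, CellTiter-Glo; assay system: LL 47 human lung fibroblasts; input: 1,150 cells/well; incubation: overnight cell rest, 72 h compound treatment at 37 °C; measure: % viability versus median cells-only luminescence; medium: IMEM growth medium with 15% fetal bovine serum; dosing: compound addition at 0.1% DMSO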
HUVEC inhibit: inhibitors of human endothelial cell proliferation; HUVEC proliferation, CellTiter-Glo luminescence, 72 h; hits give low values; viability, % at 10 µM (by protocol); 1.1% of 86,000 active; AID 648;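 active = viability at or below 30%; inactive = viability above 30%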
ERb SRC1 inh: blocks coactivator binding to human estrogen receptor beta; 1.3% of 86,000 active; inhibition, % at 25.6 µM; AID 633; TR-FRET ER-beta LBD / SRC1-Cy5 peptide binding; receptor agonist-loaded with 1 µM estradiol;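 active = compounds whose percent inhibition of the receptor-coactivator binding signal exceeds about 50% in the single-dose screen, limit read from the data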
H69AR growth 86K: blocks growth of human H69AR lung tumor cells. H69AR lung tumor viability, ATP luminescence, 72 h; hits give low values. viability, % at 10 µM. 6% of 85,000 active. AID 598;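 active = viability at or below 40%; inactive = viability above 40%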;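 also: multidrug resistant small cell line overexpressing MRP-1 efflux transporter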
ERa SRC1 pot: enhances coactivator binding to human estrogen receptor alpha; P03372; TR-FRET ERalpha-LBD/SRC-Cy5 coactivator binding, 2 h; 100 = basal binding, no effect; coactivator binding (% of control), % at 25.6 µM; 1.3% of 86,000 active; AID 639; in the data active = activity above about 200%;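 also: binding measured in presence of low estradiol as agonist stimulus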
Target sequence (P03372 whole entry, looked up, the tested form may be a part): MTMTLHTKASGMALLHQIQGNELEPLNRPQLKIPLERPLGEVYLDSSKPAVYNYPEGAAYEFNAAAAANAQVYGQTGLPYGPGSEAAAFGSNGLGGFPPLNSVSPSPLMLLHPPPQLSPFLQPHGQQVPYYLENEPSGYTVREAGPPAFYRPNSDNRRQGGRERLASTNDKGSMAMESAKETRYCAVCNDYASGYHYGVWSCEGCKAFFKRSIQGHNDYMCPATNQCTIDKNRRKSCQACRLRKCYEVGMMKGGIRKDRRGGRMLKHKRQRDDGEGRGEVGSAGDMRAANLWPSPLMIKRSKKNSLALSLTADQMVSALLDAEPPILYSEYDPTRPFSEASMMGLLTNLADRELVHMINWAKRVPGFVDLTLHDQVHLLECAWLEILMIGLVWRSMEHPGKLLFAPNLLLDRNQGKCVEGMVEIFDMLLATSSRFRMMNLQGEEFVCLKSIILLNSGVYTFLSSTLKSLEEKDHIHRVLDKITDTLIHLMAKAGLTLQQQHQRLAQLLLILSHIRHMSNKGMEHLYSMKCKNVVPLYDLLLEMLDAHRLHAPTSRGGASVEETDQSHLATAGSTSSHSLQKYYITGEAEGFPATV
ERa SRC1 inh: blocks coactivator binding to human estrogen receptor alpha. TR-FRET ER-alpha LBD / SRC-1 peptide, estradiol-bound. 1.7% of 86,000 active. inhibition, % at 25.6 µM; in the data active = inhibition above about 50%
A number is an active result; [ ] = dose if it differs, or a comment. Compounds with a hit are over-represented: about 9.2% of the library has one in this group of screens.

Screening O=C(CCSCCC(=O)NCc1ccco1)NCc1ccco1 returned Lung fibro prol inactive, HUVEC inhibit inactive, ERb SRC1 inh 56.8[fluorescence artefact?], H69AR growth 86K inactive, ERa SRC1 pot inactive and ERa SRC1 inh 59.1[fluorescence artefact?].
`C1CCC(c2nn3c(-c4n[nH]c5c4CCC5)nnc3s2)CC1` gave Lung fibro prol inactive, HUVEC inhibit inactive, ERb SRC1 inh 61, H69AR growth 86K inactive, ERa SRC1 pot inactive and ERa SRC1 inh 75.
Screening Cc1nc(NC(=O)CSc2nnnn2Cc2ccccc2)sc1C returned Lung fibro prol inactive, HUVEC inhibit inactive, ERb SRC1 inh inactive, H69AR growth 86K inactive, ERa SRC1 pot inactive and ERa SRC1 inh inactive.
`CCc1ccc(NC(=O)c2noc3c2CCC3)cc1` gave Lung fibro prol inactive, HUVEC inhibit inactive, ERb SRC1 inh 76.5, H69AR growth 86K inactive, ERa SRC1 pot inactive and ERa SRC1 inh 81.5.
CCN1CCN(c2nc(-c3ccccn3)nc3ccccc23)CC1 was read as Lung fibro prol inactive, HUVEC inhibit inactive, ERb SRC1 inh inactive, H69AR growth 86K inactive, ERa SRC1 pot inactive and ERa SRC1 inh inactive.
Screening Cc1cccc(OCc2nc(-c3ccccn3)n[nH]2)c1 returned Lung fibro prol inactive, HUVEC inhibit inactive, ERb SRC1 inh inactive, H69AR growth 86K 33.7, ERa SRC1 pot inactive and ERa SRC1 inh inactive.
`O=C(NCc1ccco1)c1c[nH]c2ccc(S(=O)(=O)N3CCOCC3)cc2c1=O` gave Lung fibro prol inactive, HUVEC inhibit inactive, ERb SRC1 inh inactive, H69AR growth 86K inactive, ERa SRC1 pot inactive and ERa SRC1 inh inactive.
Screening O=C(Nc1cc2c(cc1Br)OCCO2)c1ccco1 returned Lung fibro prol inactive, HUVEC inhibit inactive, ERb SRC1 inh inactive, H69AR growth 86K inactive, ERa SRC1 pot inactive and ERa SRC1 inh inactive.
COc1cc2c(C(=O)N3CCN(c4ccccc4)CC3)c(C)oc2cc1Br was read as Lung fibro prol inactive, HUVEC inhibit inactive, ERb SRC1 inh inactive, H69AR growth 86K 23, ERa SRC1 pot inactive and ERa SRC1 inh inactive.
`CC(=O)c1cc2c(cc1NS(=O)(=O)c1ccc(C)cc1)OCCO2` gave Lung fibro prol inactive, HUVEC inhibit inactive, ERb SRC1 inh inactive, H69AR growth 86K 18, ERa SRC1 pot inactive and ERa SRC1 inh inactive.
For Cc1ccc(CCN2CC(C(=O)NCCCOC(C)C)CC2=O)cc1 (configuration not stated) the results were Lung fibro prol inactive, HUVEC inhibit inactive, ERb SRC1 inh inactive, H69AR growth 86K inactive, ERa SRC1 pot inactive and ERa SRC1 inh inactive.
Screening COC(=O)C1=C(O)/C(=C\c2ccc(CNC(=O)C(=O)Nc3ccc(C)c(C)c3)o2)N=C1C returned Lung fibro prol inactive, HUVEC inhibit 19, ERb SRC1 inh inactive, H69AR growth 86K 40, ERa SRC1 pot inactive and ERa SRC1 inh 74.
COc1cccc(NC(=O)CSc2nnc(-c3ccoc3C)n2-c2ccccc2)c1 was read as Lung fibro prol inactive, HUVEC inhibit inactive, ERb SRC1 inh inactive, H69AR growth 86K inactive, ERa SRC1 pot inactive and ERa SRC1 inh inactive.
COc1ccc(OC)c(Nc2cc(C)nc3ccccc23)c1 was read as Lung fibro prol inactive, HUVEC inhibit inactive, ERb SRC1 inh inactive, H69AR growth 86K inactive, ERa SRC1 pot inactive and ERa SRC1 inh inactive.
Screening O=C(NCc1ccco1)c1nc2nc(-c3cccs3)cc(C(F)(F)F)n2n1 returned Lung fibro prol inactive, HUVEC inhibit inactive, ERb SRC1 inh inactive, H69AR growth 86K inactive, ERa SRC1 pot inactive and ERa SRC1 inh inactive.
CCN1CCc2c(C#N)c(NCc3ccccc3)nc(N(CC)CC)c2C1 was read as Lung fibro prol inactive, HUVEC inhibit inactive, ERb SRC1 inh inactive, H69AR growth 86K inactive, ERa SRC1 pot 675[fluorescence artefact?] and ERa SRC1 inh inactive.
Cc1cccc(C)c1NC(=O)C1CCCCN1C (configuration not stated) was read as Lung fibro prol inactive, HUVEC inhibit inactive, ERb SRC1 inh inactive, H69AR growth 86K inactive, ERa SRC1 pot inactive and ERa SRC1 inh inactive.
`Cn1c(/C(C#N)=C(\O)COc2ccc3ccccc3c2)nc2ccccc21` gave Lung fibro prol inactive, HUVEC inhibit inactive, ERb SRC1 inh inactive, H69AR growth 86K 12, ERa SRC1 pot inactive and ERa SRC1 inh inactive.
Screening COc1ccccc1NC(=O)c1ccc(-c2ccccc2F)o1 returned Lung fibro prol inactive, HUVEC inhibit inactive, ERb SRC1 inh inactive, H69AR growth 86K inactive, ERa SRC1 pot inactive and ERa SRC1 inh inactive.
CN(C)S(=O)(=O)N(CC(=O)N(Cc1ccccc1)Cc1ccccc1)c1ccccc1 was read as Lung fibro prol inactive, HUVEC inhibit inactive, ERb SRC1 inh inactive, H69AR growth 86K inactive, ERa SRC1 pot inactive and ERa SRC1 inh 55.
For Cc1ccccc1Nc1nc(Nc2ccccc2C)nc(SC2=NCCS2)n1 the results were Lung fibro prol inactive, HUVEC inhibit inactive, ERb SRC1 inh inactive, H69AR growth 86K inactive, ERa SRC1 pot inactive and ERa SRC1 inh inactive.
Cc1nnc(Sc2nc3c(c(=O)n(C)c(=O)n3C)n2Cc2ccccc2Cl)s1 was read as Lung fibro prol inactive, HUVEC inhibit inactive, ERb SRC1 inh inactive, H69AR growth 86K inactive, ERa SRC1 pot inactive and ERa SRC1 inh 64[fluorescence artefact?].
For Cc1ccccc1Cn1ccc(NC(=O)CCSc2nc(-c3ccco3)cc(C(F)(F)F)n2)n1 the results were Lung fibro prol inactive, HUVEC inhibit inactive, ERb SRC1 inh inactive, H69AR growth 86K inactive, ERa SRC1 pot inactive and ERa SRC1 inh inactive.
Screening CC(=O)c1c(C)[nH]c(C(=O)CSc2nc3ccc(C)cc3[nH]2)c1C returned Lung fibro prol inactive, HUVEC inhibit inactive, ERb SRC1 inh inactive, H69AR growth 86K inactive, ERa SRC1 pot inactive and ERa SRC1 inh inactive.
`Cc1nc(N2CCN(c3ccccc3)CC2)c2c3c(sc2n1)CCC3` gave Lung fibro prol inactive, HUVEC inhibit inactive, ERb SRC1 inh inactive, H69AR growth 86K inactive, ERa SRC1 pot inactive and ERa SRC1 inh inactive.
`CCOC(=O)N1CC=C2C(C#N)=C(N)C(C#N)(C#N)[C@H](c3ccc(OC(C)C)c(OCC)c3)[C@H]2C1` gave Lung fibro prol inactive, HUVEC inhibit inactive, ERb SRC1 inh inactive, H69AR growth 86K 36.7, ERa SRC1 pot inactive and ERa SRC1 inh inactive.
For COc1ccc(N2C(=O)NC3CC2(C)Oc2ccccc23)cc1OC (configuration not stated) the results were Lung fibro prol inactive, HUVEC inhibit inactive, ERb SRC1 inh inactive, H69AR growth 86K 26, ERa SRC1 pot inactive and ERa SRC1 inh inactive.

High-throughput results (PubChem)
